MrgX1 antagonist: antagonists of human MrgX1 receptor, primary screen, HEK293 cells, Fluo-4 calcium flux | BAM8-22 antagonism; hits give low values | B-score at 10 µM | 310,000 compounds, 1.3% hits;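 active = calcium-response B-score plate-corrected more than 3 library SD below zero, starting fluorescence within 5 deviations, no agonist response on first addition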;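 note: peak minus trough fluorescence over baseline after final BAM8-22 challenge near maximal dose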
Target sequence (Q96LB2 whole entry, looked up): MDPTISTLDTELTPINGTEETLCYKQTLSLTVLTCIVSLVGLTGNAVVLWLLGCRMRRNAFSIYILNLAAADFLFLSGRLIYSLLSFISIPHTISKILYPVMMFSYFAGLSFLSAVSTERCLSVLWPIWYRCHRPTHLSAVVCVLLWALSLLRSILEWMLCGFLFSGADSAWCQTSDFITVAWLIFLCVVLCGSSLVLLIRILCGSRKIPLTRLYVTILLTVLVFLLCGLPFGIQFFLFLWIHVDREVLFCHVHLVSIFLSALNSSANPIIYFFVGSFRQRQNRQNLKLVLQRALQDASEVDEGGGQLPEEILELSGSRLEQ
MrgX1 ag: agonists of human MrgX1 receptor, primary screen, HEK293 cells, Fluo-4 calcium flux; Mas-related G-protein coupled receptor member X1 (Homo sapiens), Q96LB2; Fluo-4 calcium fluorescence, agonist mode; hits give high values; B-score at 10 µM; 310,000 compounds, 0.44% hits;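 active = calcium response B-score plate-corrected fluorescence ratio at least 3 library SD, with starting fluorescence B-score inside 5 SD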
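Assay system: stable human MrgX1 HEK293 cell line. Quantity: 15,000 cells per well. Schedule: cells plated overnight, dye loaded 0.5 h 37 °C, 0.5 h room temperature. Detection: Fluo-4 NW calcium-flux fluorescence, kinetic read. Read-out basis: peak-minus-minimum fluorescence over baseline, converted to B scores. Control set: positive and negative control wells on each plate.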
RGS4 pot: RGS4 potentiators or activators, primary screen, cell-based, HEK293 M3R inducible RGS4, calcium flux; carbachol calcium flux Fluo4; hits give low values; B-score at 10 µM; 310,000 compounds, 0.92% hits;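 active = B-score of the integrated calcium signal more than 4 SD below the library mean, with starting fluorescence not abnormally high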;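 note: negative B-score means reduced calcium response which marks RGS4 activation or potentiation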
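System: HEK293 FlpIn-TREx cells, stable M3R, doxycycline-inducible RGS4. Timing: overnight RGS4 induction, 30 min dye load 37 °C, 20 min compound RT. Also added: carbachol, ECmax concentration. Measured by: Fluo4 fluorescence kinetic imaging of calcium. Evaluation: integrated calcium ratio converted to B score.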
MrgX1 allo act: positive allosteric modulators of MrgX1, primary screen, HEK293 cells, Fluo-4 calcium flux. AID 588675, 2011. 310,000 compounds, 0.63% hits. FDSS; hits give high values. Mas-related G-protein coupled receptor member X1 (Homo sapiens), Q96LB2. B-score at 10 µM;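 active = plate-corrected calcium response at least 3 library SD above typical, normal starting fluorescence, not activating the receptor alone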;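 note: compound read alongside a low EC10 to EC30 dose of BAM8-22 agonist; peak minus trough fluorescence over baseline measured at the second addition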
RGS4 block: RGS4 inhibitors, primary screen, cell-based, HEK293 M3R inducible RGS4, calcium flux | Fluo-4 calcium flux; hits give high values; triggered by carbachol at its EC20 | 310,000 compounds, 0.45% hits | B-score at 10 µM | Regulator of G-protein signaling 4 (Homo sapiens), P49798;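 active = B-score, a plate-corrected calcium signal, over three deviations above library mean, with baseline fluorescence within five deviations of library mean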;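 note: RGS4 expression induced by doxycycline in cells with stable M3 receptor; B-score is computed from the integrated fluorescence ratio over baseline after carbachol; higher B-score means a larger calcium signal and so more RGS4 inhibition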
Target sequence (P49798 whole entry, looked up): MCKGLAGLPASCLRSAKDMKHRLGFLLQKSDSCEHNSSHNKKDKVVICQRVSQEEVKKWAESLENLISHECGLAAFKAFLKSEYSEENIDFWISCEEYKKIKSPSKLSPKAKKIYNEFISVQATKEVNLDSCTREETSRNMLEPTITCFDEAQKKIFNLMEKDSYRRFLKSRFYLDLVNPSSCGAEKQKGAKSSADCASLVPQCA
* hit, by the source's call; i = inactive; / = not tested or not shown. This is a sample that favours compounds with a hit; in the whole collection about 3.5% have one here.

SMILES | MrgX1 antagonist | MrgX1 ag | RGS4 pot | MrgX1 allo act | RGS4 block
COc1ccc(N(C(=O)c2cccnc2)S(=O)(=O)c2cccc([N+](=O)[O-])c2)cc1 | i | i | i | 6.66* | i
COc1cc(C(=O)NCCOc2cccc(C)c2)c(Br)c(OC)c1OC | i | i | -7.2* | i | i
CCc1ccc(-c2nc3ccc(Br)cc3c(C(=O)O)c2C)s1 | i | i | i | i | i
CN=C(Nc1ccc(Cl)cc1)c1ccc(C(F)(F)F)cc1 | i | i | i | i | i
CCOC(=O)N1CCN(c2nc(-c3cccs3)nc3ccccc23)CC1 | i | i | -7.27* | i | i
Cc1ccc(OCC(=O)NNC(=S)NC(=O)C2CCCCC2)c(C)c1 | i | 48.5* | -7.09* | i | i
COc1cccc(Nc2c([N+](=O)[O-])cncc2[N+](=O)[O-])c1 | i | 31.1* | i | i | i
CCOc1cc(-c2nnc(NC(=O)c3ccco3)o2)cc(OCC)c1OCC | -4.87* | i | i | i | i
Cc1nc2nc(SCC(=O)NCCCN3CCCCCC3)nn2c(C)c1Cc1ccccc1 | i | i | -7.45* | i | i
Cc1ccc(-n2c(C)cc(C(=O)CSc3nnnn3C)c2C)cc1 | i | i | i | i | i
CC(CN1CCOCC1)OC(=O)C(C)(c1ccccc1)c1ccccc1 (centres undefined) | i | i | i | i | i
CC(NC(=O)OCc1ccccc1)C(=O)NCC(=O)NC(Cc1ccc(OC(C)(C)C)cc1)C(=O)OC(C)(C)C (centres undefined) | i | i | i | i | i
CCCN(CC(=O)Nc1ccccc1OC)C(=O)c1cccc(S(=O)(=O)NCc2ccccc2)c1 | -6.07* | i | i | i | i
O=C(NC(=S)Nc1ccccn1)c1cncc(Br)c1 | i | i | i | i | i
CCCCN(C(=O)CNC(=O)c1ccco1)C(C(=O)NC1CCCCC1)c1cccnc1 (centres undefined) | i | i | i | i | i
C=CCNC(=O)C(C#N)c1nc2ccccc2nc1N1CCCCCC1 (centres undefined) | i | i | i | 7.65* | i
Cc1ccc(-c2nn3c(C)nnc3c3ccccc23)cc1S(=O)(=O)N(C)CCO | i | i | i | i | i
C#CCOc1c(Br)cc(/C=N/O)cc1OCC | i | i | i | 7.91* | i
COc1ccc(/C=C2\N=C3CCCCCN3C2=O)cc1OC | -4.68* | i | i | i | i
C=CCCCCc1nc2ccccc2c(=O)n1N | i | i | i | i | i
CCOC(=O)N1CCN(Cc2cc(=O)oc3ccc(Cl)cc23)CC1 | i | i | i | i | i
CC1CCN(CCOCCOc2ccc(Br)cc2Cl)CC1 | i | i | -7.19* | i | i
Cc1c(CCOC(=O)CC23CC4CC(CC(C4)C2)C3)sc[n+]1CC(=O)c1ccc(Br)cc1 | i | i | -7.46* | i | i
Cc1ccc(/C(O)=C2/C(=O)C(=O)N(c3ccccn3)C2c2ccc([N+](=O)[O-])cc2)cc1 (centres undefined) | -4.82* | i | i | i | i
CCOC(=O)c1oc2ccc(CNCCO)c(Cl)c2c1C | i | i | i | i | i
SMILES | MrgX1 antagonist | MrgX1 ag | RGS4 pot | MrgX1 allo act | RGS4 block
CC(C)CNC(=S)NC(=O)c1ccc([N+](=O)[O-])cc1 | i | i | i | 10.4* | i
CSc1ccc(CN(C)C(=O)C(Cc2ccccc2)NC(=O)c2ccccc2)cc1 (centres undefined) | i | i | -7.35* | i | i
Cc1nc(CNS(=O)(=O)c2cccs2)cs1 | i | i | i | i | i
COc1cccc(CNC(=O)CCc2ccc(OC)c(OC)c2)c1 | i | i | i | i | i
Cc1ccc(-c2nc(CN(C)Cc3cccc4cnccc34)c(C)o2)s1 | i | 27.8* | i | i | i
COc1ccc(/C=C2\C(=O)ON=C2c2cccc([N+](=O)[O-])c2)cc1 | i | i | i | i | 6.79*
COc1cc(/C=C(\C#N)c2ccccn2)cc(OC)c1O | i | 50.7* | i | i | i
COc1cc(OC)c(OC)cc1CCC(C)NCCC(c1ccccc1)c1ccccc1 (centres undefined) | i | i | i | i | i
COc1cc2nc(Nc3cccc(F)c3)nc(N)c2cc1OC | i | i | -7.05* | i | i
CCCCCCCCCCCCN1[C@@H](CC(=O)OC)c2cc(C(F)(F)F)ccc2S1(=O)=O | -5.78* | i | i | i | i
CCOc1ccc(NC(=O)CN(C)C(=O)c2cn(-c3ccc(F)cc3)nc2-c2cccc(OC)c2)cc1OCC | i | i | -7.2* | i | i
Cc1ccccc1/C=C/c1nc2ccccc2c(=O)n1CCc1ccccc1 | i | i | i | i | i
C=CCn1c(-c2cccc([N+](=O)[O-])c2)n[nH]c1=S | i | i | i | i | i
CCCCc1ncc(CN2CCC(CC3CCCCO3)(C(=O)OCC)CC2)[nH]1 (centres undefined) | i | i | i | i | i
O=C(CN1CCCCC1)Nc1cccc(Cl)c1 | i | i | i | i | i
CCOc1ccccc1NC(=O)c1ccc(-n2cncn2)nc1 | i | i | i | i | i
CCOc1ccc(NC(=O)CC2C(=O)N(c3ccc(OC)cc3)C(=S)N2Cc2ccccn2)cc1 (centres undefined) | i | i | i | i | i
O=C(C[n+]1cc(-c2ccc(Cl)cc2)n2c1CCC2)N1c2ccccc2Sc2ccccc21 | i | i | -7.6* | i | i
COc1ccc(-c2oc3ccc(N4CCOCC4)cc3c2C#CC2(O)CCCCC2)cc1 | i | i | i | i | i
CC(C)N(CC#CCC(O)(c1ccccc1)c1ccccc1)C(C)C | i | i | i | i | i
CCCCCC(=O)NNC(=S)NC(=O)c1ccc([N+](=O)[O-])cc1 | i | 60.9* | i | i | i
COc1ccc(C(=O)/C=C/c2cccc(OCc3ccccc3)c2)cc1CSCC(=O)O | i | 30.1* | i | i | i
O=C(NCc1ccccc1Cl)/C(=C\c1cccnc1)NC(=O)c1ccccc1 | i | i | i | i | i

Source: PubChem BioAssay
